Data reported in ChEMBL document CHEMBL4513216, “Probing the Open Global Health Chemical Diversity Library for Multistage-Active Starting Points for Next-Generation Antimalarials” (ACS Infect Dis, 2020).

assay: Toxicity liver stage against HepG2, at 10uM; format: cell-based; set-up: test concentration 10 uM, cell line HepG2-A16-CD81EGFP; settings: human, HepG2-A16-CD81EGFP cells; read-out: INHIBITION
Outline: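 Uninfected HepG2-A16-CD81EGFP cells, 3 × 10^3 per well, 1536-well, plated on prespotted compound at 10 μM final, parasite-free screening media added to match infected plates; puromycin 10 μM positive, DMSO 0.5% negative; run in parallel with 48 h PbLuc assay at 37 °C, 5% CO2; viability by CellTiter-Glo luminescence, normalized to controls.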

| SMILES | cytotoxicity at 10 µM [%] |
| --- | --- |
| CC(C)(C)NC(=O)c1ccc(COCC(F)(F)F)o1 | -0.585 |
| O=C(c1cn(CC(=O)N2CCCCC2)c2ccccc12)C1CC1 | 9.14 |
| CC(=O)N1CCN(C(=O)Cc2cnc(-c3c(Cl)cccc3Cl)s2)CC1 | 7.27 |
| CC(C)NC(=O)c1csc(NC2CC2)n1 | -2.72 |
| CN1CCN(C(=O)c2cc3sccc3n2Cc2ccc(Cl)cc2)CC1 | 1.05 |
| CC1CC(=O)c2cc(C(=O)N3CCOCC3)c(=O)[nH]c2C1 (stereo unspecified) | -3.06 |
| COc1c[nH]c(C(=O)N2CCN(c3ccc(Cl)cc3)CC2)cc1=O | 4.42 |
| CC(=O)Nc1cnc(-n2ccnc2)nc1 | -1.25 |
| O=C1CCSCC(C(=O)NCc2nc(-c3ccccc3)no2)N1 (stereo unspecified) | -4.66 |
| O=C(NCCC(O)c1ccoc1)Nc1cccs1 (stereo unspecified) | -2.55 |
| CN(C)C(=O)[C@H]1CC[C@@H]2[C@@H](CCN2C(=O)N(C)C)O1 | 20.3 |
| COc1ncccc1CN1CC[C@H]2O[C@H](c3nnc(C)o3)CC[C@H]21 | 15.1 |
| CN1C(=O)C2(CCN(C(=O)c3cccnc3)CC2)c2cccc(F)c21 | -1.06 |
| CN(C)C(=O)C1OC2(CCN(C(=O)N(C)C)CC2)c2ccccc21 (stereo unspecified) | 8.04 |
| Cc1cc(C)c(C#N)c(N2CCC(Cc3ccccc3)CC2)n1 | -11.8 |
| COc1cc(Cl)c(C)cc1-n1nnc(C(=O)O)c1-c1ccncc1 | 4.74 |
| O=C(COCC(=O)N1CCCCCC1)NCc1cccc(Br)c1 | 1.47 |
| COc1ccc(-c2cc(C(=O)N3N=C(C)CC3(O)C(F)(F)F)[nH]n2)cc1 (stereo unspecified) | 1.36 |
| O=C(O)C1CCCN1c1nc(C2CC2)cc(C(F)(F)F)n1 (stereo unspecified) | 7.55 |
| CCOc1cc(C(=O)n2cc(C)cn2)cc(OCC)c1OCC | 8.29 |
| c1cnc(CC2COCCN(C3CCCCC3)C2)cn1 (stereo unspecified) | 0.514 |
| C=C(C)Cn1nc(C)c(CN2CCN(C3CCCCC3)C(=O)C2)c1C | 4.59 |
| Cc1nc(-c2c(C)noc2C)cc(C2CCN(CC(=O)N(C)C)CC2)n1 | 5.84 |

| SMILES | cytotoxicity at 10 µM [%] |
| --- | --- |
| O=C(c1cncs1)N1CCOCC(Cc2ccccn2)C1 (stereo unspecified) | 0.105 |
| CCN(Cc1ccncc1)CC1(C)Cc2c(N)nc(N)nc2O1 (stereo unspecified) | 2.15 |
| CS(=O)(=O)N1CC2(CCN(Cc3ccccn3)C2)Cc2ccccc21 (stereo unspecified) | 8.08 |
| COC(=O)c1ncccc1N1CCN(C(=O)CN2CCOCC2)CC1 | 16.7 |
| O=C(C(c1ccccc1)S(=O)(=O)c1ccccn1)N1CCCC1 (stereo unspecified) | 7.27 |
| CC(C(=O)NC1CCCC1)S(=O)(=O)Cc1noc(C(C)(C)C)n1 (stereo unspecified) | -9.41 |
| COc1ccncc1NC(=O)C1(c2ccccc2)CC1 | 2.72 |
| Cc1cc(C(=O)N(C)CCN(C)C(=O)OC(C)(C)C)oc1C | 3.51 |
| Cc1ccc(CC(NC(=O)CN(C)C2CC2)c2ccccn2)cc1 (stereo unspecified) | 5.33 |
| O=S(=O)(Cc1nc(C2CC2)no1)c1cc(F)ccc1F | 7.81 |
| Cc1noc(C)c1CNC(=O)Nc1ccc(N2CCOC2=O)cc1 | -2.93 |
| CC(C)Cn1ncc(C(=O)O)c1C1CC1 | -14 |
| CCc1ccc(C(COC)NC(=O)c2ccc(F)c(NC(C)=O)c2)o1 (stereo unspecified) | -11.1 |
| CCOC(=O)c1nnc2ccccc2c1N1CCN(C(C)C)CC1 | -1.54 |
| Cn1cc(C2CCCN2C(=O)Cc2coc(-c3ccccc3)n2)cn1 (stereo unspecified) | 4.14 |
| CC(=O)N(Cc1ncc(C)o1)C1CCN(Cc2cnc(C)s2)C1 (stereo unspecified) | 5.42 |
| COc1cc(CN(C)C(=O)NC2CC2)ccc1SC | -8.01 |
| COc1cc(CN(C)C(=O)NCC(=O)NC(C)C)ccc1SC | -15.5 |
| Clc1cnccc1N1CCCC2(CCCOC2)C1 (stereo unspecified) | -2.35 |
| Cc1ccc(CNC(=O)NC(C)CN2CCOCC2)s1 (stereo unspecified) | -14.1 |
| Cc1cnn(CC2CCCN2C(=O)Cc2c(C)noc2Cl)c1 (stereo unspecified) | 0.471 |
| CCC(C)NC(=O)NCCC(=O)N1CCN(c2ccccn2)CC1 (stereo unspecified) | 4.22 |
| CCN(Cc1ccoc1)C(=O)c1cc(S(N)(=O)=O)c(C)o1 | -2.98 |

| SMILES | cytotoxicity at 10 µM [%] |
| --- | --- |
| O=C(NCCNc1ccccn1)NCC1CCS(=O)(=O)C1 (stereo unspecified) | 1.48 |
| COCCN(C)S(=O)(=O)c1cc(C)cc(F)c1 | 3.49 |
| Cc1cc(C(C)NC(=O)CCn2nnc3ccccc3c2=O)c(C)o1 (stereo unspecified) | 3.81 |
| COCCC1(CNC(=O)NCC2CCCS2)CCCC1 (stereo unspecified) | 0.96 |
| O=C(Nc1cccnc1)NC(CCCO)c1ccccc1 (stereo unspecified) | -4.4 |
| O=C1CCCc2[nH]c(=O)c(C(=O)N3CCc4ccccc4C3)cc21 | 14.6 |
| O=c1cc(CNCc2ccc3c(c2)OCO3)nc2ccccn12 | -6.17 |
| Cc1cccc(NS(=O)(=O)c2cc(C(=O)O)oc2C)c1 | -9.15 |
| Cc1ccc(S(=O)(=O)NCCNC(=O)c2ccoc2)cc1F | -5.69 |
| CCOC(=O)c1c(NC(=O)CN2CCN(C(C)=O)CC2)sc2c1CCC2 | -5.33 |
| CO[C@H]1CC[C@H]2[C@H]1OCCN2C(=O)CCOc1ccccc1 | -95 |
| CS(=O)(=O)NC[C@]12COC[C@H]1CN(C(=O)CC1CCCC1)C2 | -101 |
| O=C(c1cscn1)N1CCC[C@]2(C[C@H](OCC3CC3)CO2)C1 | -2.86 |
| COc1ccccc1CN1CCC2(CC1)CC(Oc1ccccn1)CO2 (stereo unspecified) | -1.96 |
| COc1ccccc1OC1CN(Cc2ccc(C(=O)O)cc2)C1 | -8.98 |
| Cc1cccc(CNC2CC(=O)N(Cc3cccc(F)c3)C2)c1 (stereo unspecified) | 1.22 |
| COc1cccc2c1OCC(NCCCOc1cccnc1)C2 (stereo unspecified) | 1.52 |
| COc1ccc(Cc2nc3c([nH]2)CC(C)(C)CNC3=O)cc1OC | -3.04 |
| COCCN(C)C(C(=O)O)c1ccc(F)c(C)c1 (stereo unspecified) | 1.87 |
| O=C(C1CC12CCC2)N1CCC(n2cc(-c3ccsc3)nn2)CC1 (stereo unspecified) | 5.85 |
| Cc1nc2c(c(=O)n1C)CCN(C(=O)CCc1ccccc1O)CC2 | 0.53 |
| CCn1nc(CC(C)C)cc1C(=O)N1CCCC(C#N)C1 (stereo unspecified) | -8.2 |
| Cc1cc(C)n(CCCN(C)Cc2cn[nH]c2-c2ccc(F)cc2)n1 | 2.09 |

| SMILES | cytotoxicity at 10 µM [%] |
| --- | --- |
| Cc1nc(CN2CCCC23CCN(c2nc4ccccc4s2)CC3)co1 | -1.99 |
| CC(C)c1nccn1C(C)C(=O)NC1CCN(S(C)(=O)=O)CC1 (stereo unspecified) | -2.86 |
| COc1cccc2c1OCCCN(Cc1ccc(C(N)=O)c(=O)[nH]1)C2 | 4.82 |
| Cc1ccc(-c2nc(CC3CCN(C)CC3)no2)cc1N1CCNC1=O | -11.8 |
| COCC(=O)N1CCC2(CC1)CC(=O)N(Cc1ccc(Cl)cc1)C2 | 0.96 |
| CC(C)n1ccnc1C1CCCN(c2ncccc2C(N)=O)C1 (stereo unspecified) | -9.53 |
| N#Cc1cccc(NC2CC(=O)N(Cc3ccccc3Cl)C2)n1 (stereo unspecified) | 4.37 |
| CCOCCC(=O)NCC1CCCO1 (stereo unspecified) | 6.56 |
| Cc1nc[nH]c1CN1CCN(C(=O)C2(C)CC2)[C@H]2CS(=O)(=O)C[C@H]21 | -4.76 |
| CC(C)[C@H]1CN(C(=O)CO)C[C@@H]1N(C)C | 7.1 |
| COCCN(C)CCN1CC2(CCN(C3CCNCC3)CC2)OC1=O | 1.64 |
| CCCNS(=O)(=O)c1ccc2[nH]c(=O)cc(C)c2c1 | -3.37 |
| O=C(c1cccnc1N1CCN(Cc2ccoc2)CC1)N1CCCCC1 | -3.68 |
| CN1Cc2ccccc2CC1C(=O)N1CCN(CCS(C)(=O)=O)CC1 (stereo unspecified) | 15.1 |
| CCc1nc(CN(C)C2CCCN(c3cccnn3)C2)no1 (stereo unspecified) | -5.87 |
| Cc1noc(NC(=O)CCNC(=O)c2ccc(Br)cc2)n1 | 0.449 |
| Cc1ccc(F)c(NS(=O)(=O)c2cc3c(c(C(=O)O)c2)OCCO3)c1 | -5.32 |
| CCOc1cc(C(=O)N2CCCC(c3noc(C(C)C)n3)C2)ccn1 (stereo unspecified) | -6.73 |
| CCNc1cc2c(nn1)CCN(C(=O)c1c(C)noc1C)C2 | -5.76 |
| CC(=O)N(Cc1ncc(C(C)C)o1)C1CCN(Cc2cc(C)no2)C1 (stereo unspecified) | -5.89 |
| CC(=O)c1cccc(NC(=O)Cn2nc(-c3cccs3)oc2=O)c1 | 4.78 |
| O=C(CCCOc1ccccc1)N1CCCC(n2cncn2)C1 (stereo unspecified) | -8.57 |
| COc1cccc(-n2nnc(C(=O)N3CCOC(C)C3)c2C)c1 (stereo unspecified) | -9.95 |

| SMILES | cytotoxicity at 10 µM [%] |
| --- | --- |
| N#Cc1cccnc1N1CCCN(C(=O)CCn2cncn2)CC1 | 0.111 |
| CC1CN(C(=O)NCCNc2cnccn2)CCO1 (stereo unspecified) | 5.31 |
| Cc1nc(C)n(C2CCCN(C(=O)CCCOc3ccccc3)C2)n1 (stereo unspecified) | -12.7 |
| COCc1nc(C(=O)NS(=O)(=O)c2ccc(C)cc2C)cs1 | -4.35 |
| N#CC1(C(=O)N2CCN(c3nccs3)CC2)CCCCC1 | -8.24 |
| CSCc1cccc(C(=O)N2CCN(CC(C)O)CC2)c1 (stereo unspecified) | -5.31 |
| CN(CC(=O)N1CCCN(Cc2cscn2)CC1)c1cnccn1 | -7.81 |
| CCOc1ccc(C(=O)N2CCN(c3nccn3C)CC2)cc1 | 5.89 |
| CC(C)(C)Nc1c(C2CCCN(C(=O)C3CC3)C2)nc2ccccn12 (stereo unspecified) | 8.07 |
| Brc1cc(CNCc2nnc3n2CCC3)cs1 | -6.22 |
| Fc1cccnc1O[C@@H]1CN(Cc2ccccn2)[C@@H]2CCCO[C@@H]21 | 1.71 |
| Cc1ncnc2c1CCN(C(=O)Cc1ccccn1)CC2 | 8.12 |
| COc1nn(C)c2c1CCCN(C(=O)c1ccc3ccccc3n1)C2 | 13.7 |
| CN1CCC2(CC1)C(=O)N(CC1CC1)c1ccccc12 | 3.21 |
| O=C(C1CCOCC1)N1CCO[C@H]2[C@H](OCc3ccncc3)CC[C@@H]21 | -2.53 |
| CN(C)C(=O)[C@H]1CC[C@@H]2[C@@H](CCN2Cc2ccccn2)O1 | 3.21 |
| O=c1[nH]c2cn(-c3ccccc3)c(=O)n2[nH]1 | -11.5 |
| CCc1cc(NC2CCC(N)CC2)n2nc(C)c(C)c2n1 (stereo unspecified) | -4.33 |
| CSc1ncc(C(=O)N2C[C@@H]3CC[C@H]2CN(c2ncccn2)C3)cn1 | 1.26 |
